Common to all, as to format: functional
Settings in all cases: read-out: Activity

A short description of experiment [1]: Neuroprotective activity against glutamate-stimulated rat cortical cells assessed as cell viability at 0.1 uM after 1 hr by LDH assay relative to control. The method, boiled down:
(§1)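 Mixed cortical cultures from 17- to 19-day fetal Sprague-Dawley rats, grown 2 weeks in DMEM/10% FCS, with 5-fluorodeoxyuridine 50 µM from day 3. Cells were washed, given sample in DMSO (0.1% final) for 1 h, then 50 µM glutamate plus sample for 24 h. Medium LDH was read at 450 nm. Viability is relative to glutamate-only and vehicle control; mean ± SEM, three experiments.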

Experiment [2] is described as follows: Neuroprotective activity against glutamate-stimulated rat cortical cells assessed as cell viability at 1 uM after 1 hr by LDH assay relative to control. The method, boiled down: as §1
Experiment [3] can be described thus: Neuroprotective activity against glutamate-stimulated rat cortical cells assessed as cell viability at 10 uM after 1 hr by LDH assay relative to control. The method, boiled down: as §1

The values that follow come from ChEMBL document CHEMBL1150223, “Neuroprotective constituents from Hedyotis diffusa” (2001).

As for `COC(=O)C1=CO[C@@H](O[C@@H]2O[C@H](CO)[C@@H](O)[C@H](O)[C@H]2O)[C@@H]2C(CO)=C[C@@H](OC(=O)/C=C\c3ccc(OC)cc3)[C@H]12`, the viability at 0.1 µM in experiment [1] stood at 28.8%. The viability at 1 µM in experiment [2] stood at 54.6%. For the same molecule, the viability at 10 µM in experiment [3] worked out at 23.7%.

Consider `COC(=O)C1=CO[C@@H](O[C@@H]2O[C@H](CO)[C@@H](O)[C@H](O)[C@H]2O)[C@@H]2C(CO)=C[C@@H](OC(=O)/C=C/c3ccc(O)cc3)[C@H]12`, for which the viability at 0.1 µM in experiment [1] was found to be 14.5%. The viability at 1 µM in experiment [2] worked out at 62.2%. For the same molecule, the viability at 10 µM in experiment [3] turned out to be 26.8%.

On to `COc1cc(/C=C/C(=O)OC[C@H]2O[C@@H](O[C@H]3[C@H](Oc4c(-c5ccc(O)c(O)c5)oc5cc(O)cc(O)c5c4=O)O[C@H](CO)[C@H](O)[C@@H]3O)[C@H](O)[C@@H](O)[C@@H]2O)ccc1O`, for which the viability at 0.1 µM in experiment [1] was determined as 62.7%. In addition, in experiment [2], the viability at 1 µM came to 72.9%. Besides, the viability at 10 µM in experiment [3] came to 75%.

Take `COC(=O)C1=CO[C@@H](O[C@@H]2O[C@H](CO)[C@@H](O)[C@H](O)[C@H]2O)[C@@H]2C(CO)=C[C@@H](OC(=O)/C=C/c3ccc(OC)cc3)[C@H]12`: the viability at 0.1 µM in experiment [1] came to 65.4%. The viability at 1 µM in experiment [2] is 71.8%. For the same molecule, the viability at 10 µM in experiment [3] was 52.8%.

Take `COc1cc(/C=C/C(=O)OC[C@H]2O[C@@H](O[C@H]3[C@H](Oc4c(-c5ccc(O)c(O)c5)oc5cc(O)cc(O)c5c4=O)O[C@H](CO)[C@@H](O)[C@@H]3O)[C@H](O)[C@@H](O)[C@@H]2O)ccc1O`: in experiment [1], the viability at 0.1 µM was 62.9%. Moreover, the viability at 1 µM in experiment [2] is 71.5%. Also, the viability at 10 µM in experiment [3] stood at 73.7%.

As for `COc1cc(/C=C/C(=O)OC[C@H]2O[C@@H](O[C@H]3[C@H](Oc4c(-c5ccc(O)cc5)oc5cc(O)cc(O)c5c4=O)O[C@H](CO)[C@H](O)[C@@H]3O)[C@H](O)[C@@H](O)[C@@H]2O)ccc1O`, the viability at 0.1 µM in experiment [1] is 25.2%. Also, the viability at 1 µM in experiment [2] was determined as 66.9%. For the same molecule, the viability at 10 µM in experiment [3] turned out to be 25.2%.

Turning to `COC(=O)C1=CO[C@@H](O[C@@H]2O[C@H](CO)[C@@H](O)[C@H](O)[C@H]2O)[C@@H]2C(CO)=C[C@@H](OC(=O)/C=C\c3ccc(O)cc3)[C@H]12`, in experiment [1], the viability at 0.1 µM stood at 6.9%. The viability at 1 µM in experiment [2] is 25.7%. The viability at 10 µM in experiment [3] was 6.3%.

On to `O=c1c(O[C@@H]2O[C@H](CO)[C@H](O)[C@H](O)[C@H]2O[C@@H]2O[C@H](CO)[C@@H](O)[C@H](O)[C@H]2O)c(-c2ccc(O)cc2)oc2cc(O)cc(O)c12`, for which, in experiment [1], the viability at 0.1 µM is 4.6%. In addition, the viability at 1 µM in experiment [2] was determined as 27%. Further, the viability at 10 µM in experiment [3] worked out at 25.2%.

As for `O=c1c(O[C@@H]2O[C@H](CO)[C@H](O)[C@H](O)[C@H]2O[C@@H]2O[C@H](CO)[C@@H](O)[C@H](O)[C@H]2O)c(-c2ccc(O)c(O)c2)oc2cc(O)cc(O)c12`, in experiment [1], the viability at 0.1 µM was 48.2%. For the same molecule, the viability at 1 µM in experiment [2] was found to be 66%. Besides, the viability at 10 µM in experiment [3] stood at 54%.
